The target of experiment [1] is cAMP-dependent protein kinase type I-alpha regulatory subunit (Homo sapiens) (UniProt P10644). The experiment in a line: Binding affinity to recombinant human full length PKA-R1alpha expressed in Escherichia coli BL21 DE3-RIL cells assessed as reduction in interaction with AKAP at 20 nM by fluorescence polarization analysis. The essentials: (§1)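 Single-concentration direct FP screen: 5 μM full-length recombinant human RIα or RIβ mixed with 20 nM 5(6)-FAM-labelled peptide in 20 mM MOPS pH 7, 150 mM NaCl, 0.005% (v/v) CHAPS. Read at room temperature, Ex 482 nm/Em 520 nm, in duplicate.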

Experiment [2] concerns the target cAMP-dependent protein kinase type I-beta regulatory subunit (Homo sapiens) (UniProt P31321). The experiment in a line: Binding affinity to recombinant human full length PKA-R1beta expressed in Escherichia coli BL21 DE3-RIL cells assessed as reduction in interaction with AKAP at 20 nM by fluorescence polarization analysis. The gist of the method:
as §1

SMILES strings stand for the structures. Calls of active or inactive are those of the source. The rule behind the calls is not given here.

Sequence of cAMP-dependent protein kinase type I-alpha regulatory subunit (Homo sapiens) (P10644 whole entry): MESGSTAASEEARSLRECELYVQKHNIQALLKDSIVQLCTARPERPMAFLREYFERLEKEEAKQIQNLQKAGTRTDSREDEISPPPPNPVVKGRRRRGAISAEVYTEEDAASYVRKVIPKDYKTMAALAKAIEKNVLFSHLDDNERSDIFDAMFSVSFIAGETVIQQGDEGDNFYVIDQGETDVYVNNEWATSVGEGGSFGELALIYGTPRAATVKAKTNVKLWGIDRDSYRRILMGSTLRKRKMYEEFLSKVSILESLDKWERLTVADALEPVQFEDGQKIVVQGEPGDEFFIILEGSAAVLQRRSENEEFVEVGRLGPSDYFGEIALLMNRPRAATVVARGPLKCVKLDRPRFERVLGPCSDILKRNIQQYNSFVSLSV
Sequence of cAMP-dependent protein kinase type I-beta regulatory subunit (Homo sapiens) (P31321 whole entry): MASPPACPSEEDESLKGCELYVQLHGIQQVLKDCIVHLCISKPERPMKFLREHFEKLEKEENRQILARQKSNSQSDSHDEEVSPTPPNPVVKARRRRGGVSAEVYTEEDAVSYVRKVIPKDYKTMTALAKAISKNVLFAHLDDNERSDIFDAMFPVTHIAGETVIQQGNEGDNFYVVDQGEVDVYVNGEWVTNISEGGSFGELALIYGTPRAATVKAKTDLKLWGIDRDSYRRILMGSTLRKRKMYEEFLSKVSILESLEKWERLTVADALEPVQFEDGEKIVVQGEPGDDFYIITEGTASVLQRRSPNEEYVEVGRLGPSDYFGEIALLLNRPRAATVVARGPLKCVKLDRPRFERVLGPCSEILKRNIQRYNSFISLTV

With `CC(C)C[C@H](NC(=O)[C@H](C)NC(=O)[C@]1(C)CCC/C=C/CCC[C@](C)(NC(=O)[C@H](CO)NC(=O)[C@@H](NC(=O)[C@H](CC(C)C)NC(=O)[C@H](Cc2ccccc2)NC(=O)[C@H](CCCCN)NC(=O)[C@H](C)NC(=O)[C@H](CC(C)C)NC(=O)[C@H](CCCCN)NC(=O)[C@H](CCCCN)NC(=O)COCCOCCOCCN)C(C)C)C(=O)N[C@@H](C)C(=O)N[C@@H](CC(C)C)C(=O)N[C@@H](CCCCN)C(=O)N1)C(=O)N[C@@H](CCCCN)C(=O)O`, the result in experiment [1] and in experiment [2] was inactive.
In the case of `CC(C)C[C@H](NC(=O)[C@H](C)NC(=O)[C@]1(C)CCC/C=C/CCC[C@](C)(NC(=O)[C@H](CO)NC(=O)[C@@H](NC(=O)[C@H](C)NC(=O)[C@H](Cc2ccccc2)NC(=O)[C@H](CCCCN)NC(=O)[C@H](C)NC(=O)[C@H](CC(C)C)NC(=O)[C@H](CCCCN)NC(=O)[C@H](CCCCN)NC(=O)COCCOCCOCCN)C(C)C)C(=O)N[C@@H](C)C(=O)N[C@@H](CC(C)C)C(=O)N[C@@H](CCCCN)C(=O)N1)C(=O)N[C@@H](CCCCN)C(=O)O`, the outcome in experiment [1] and in experiment [2] was inactive.
Consider `CC(C)C[C@H](NC(=O)[C@H](C)NC(=O)[C@]1(C)CCC/C=C/CCC[C@](C)(NC(=O)[C@H](CO)NC(=O)[C@@H](NC(=O)[C@H](CC(C)C)NC(=O)[C@H](C)NC(=O)[C@H](CCCCN)NC(=O)[C@H](C)NC(=O)[C@H](CC(C)C)NC(=O)[C@H](CCCCN)NC(=O)[C@H](CCCCN)NC(=O)COCCOCCOCCN)C(C)C)C(=O)N[C@@H](C)C(=O)N[C@@H](CC(C)C)C(=O)N[C@@H](CCCCN)C(=O)N1)C(=O)N[C@@H](CCCCN)C(=O)O`, for which the outcome in experiment [1] and in experiment [2] was inactive.
Regarding `CC(C)C[C@@H]1NC(=O)[C@H](C)NC(=O)[C@@](C)(NC(=O)[C@H](CO)NC(=O)[C@@H](NC(=O)[C@H](CC(C)C)NC(=O)[C@H](Cc2ccccc2)NC(=O)[C@H](CCCCN)NC(=O)[C@H](C)NC(=O)[C@H](CC(C)C)NC(=O)[C@H](CCCCN)NC(=O)[C@H](CCCCN)NC(=O)COCCOCCOCCN)C(C)C)CCC/C=C/CCC[C@@](C)(C(=O)N[C@@H](C)C(=O)N[C@@H](CC(C)C)C(=O)N[C@@H](CCCCN)C(=O)O)NC(=O)[C@H](C)NC1=O`, the result in experiment [1] and in experiment [2] was inactive.
For `CC(C)C[C@H](NC(=O)[C@H](C)NC(=O)[C@]1(C)CCC/C=C/CCC[C@](C)(NC(=O)[C@H](CO)NC(=O)[C@H](C)NC(=O)[C@H](CC(C)C)NC(=O)[C@H](Cc2ccccc2)NC(=O)[C@H](CCCCN)NC(=O)[C@H](C)NC(=O)[C@H](CC(C)C)NC(=O)[C@H](CCCCN)NC(=O)[C@H](CCCCN)NC(=O)COCCOCCOCCN)C(=O)N[C@@H](C)C(=O)N[C@@H](CC(C)C)C(=O)N[C@@H](CCCCN)C(=O)N1)C(=O)N[C@@H](CCCCN)C(=O)O`, the result in experiment [1] and in experiment [2] was inactive.
As for `CC(C)C[C@H](NC(=O)[C@H](C)NC(=O)[C@]1(C)CCC/C=C/CCC[C@](C)(NC(=O)[C@H](CO)NC(=O)[C@@H](NC(=O)[C@H](CC(C)C)NC(=O)[C@H](Cc2ccccc2)NC(=O)[C@H](CCCCN)NC(=O)[C@H](C)NC(=O)[C@H](CC(C)C)NC(=O)[C@H](CCCCN)NC(=O)[C@H](CCCCN)NC(=O)COCCOCCOCCN)C(C)C)C(=O)N[C@@H](C)C(=O)N[C@@H](CC(C)C)C(=O)N[C@@H](CCCCN)C(=O)N1)C(=O)N[C@@H](C)C(=O)O`, the result in experiment [1] and in experiment [2] was inactive.
`CC(C)C[C@H](NC(=O)[C@H](C)NC(=O)[C@]1(C)CCC/C=C/CCC[C@](C)(NC(=O)[C@H](CO)NC(=O)[C@@H](NC(=O)[C@H](CC(C)C)NC(=O)[C@H](Cc2ccccc2)NC(=O)[C@H](CCCCN)NC(=O)[C@H](C)NC(=O)[C@H](CC(C)C)NC(=O)[C@H](CCCCN)NC(=O)[C@H](CCCCN)NC(=O)COCCOCCOCCN)C(C)C)C(=O)N[C@@H](C)C(=O)N[C@@H](C)C(=O)N[C@@H](CCCCN)C(=O)N1)C(=O)N[C@@H](CCCCN)C(=O)O`: the outcome in experiment [1] and in experiment [2] was inactive.
For `CC(C)C[C@H](NC(=O)[C@H](C)NC(=O)[C@]1(C)CCC/C=C/CCC[C@](C)(NC(=O)[C@H](CO)NC(=O)[C@@H](NC(=O)[C@H](CC(C)C)NC(=O)[C@H](Cc2ccccc2)NC(=O)[C@H](CCCCN)NC(=O)[C@H](C)NC(=O)[C@H](C)NC(=O)[C@H](CCCCN)NC(=O)[C@H](CCCCN)NC(=O)COCCOCCOCCN)C(C)C)C(=O)N[C@@H](C)C(=O)N[C@@H](CC(C)C)C(=O)N[C@@H](CCCCN)C(=O)N1)C(=O)N[C@@H](CCCCN)C(=O)O`, the outcome in experiment [1] and in experiment [2] was inactive.
Consider `CC(C)C[C@H](NC(=O)[C@H](C)NC(=O)[C@]1(C)CCC/C=C/CCC[C@](C)(NC(=O)[C@H](CO)NC(=O)[C@@H](NC(=O)[C@H](CC(C)C)NC(=O)[C@H](Cc2ccccc2)NC(=O)[C@H](C)NC(=O)[C@H](C)NC(=O)[C@H](CC(C)C)NC(=O)[C@H](CCCCN)NC(=O)[C@H](CCCCN)NC(=O)COCCOCCOCCN)C(C)C)C(=O)N[C@@H](C)C(=O)N[C@@H](CC(C)C)C(=O)N[C@@H](CCCCN)C(=O)N1)C(=O)N[C@@H](CCCCN)C(=O)O`, for which the outcome in experiment [1] and in experiment [2] was inactive.
On to `CC(C)C[C@@H]1NC(=O)[C@H](C)NC(=O)[C@@](C)(NC(=O)[C@H](CO)NC(=O)[C@@H](NC(=O)[C@H](CC(C)C)NC(=O)[C@H](Cc2ccccc2)NC(=O)[C@H](CCCCN)NC(=O)[C@H](C)NC(=O)[C@H](CC(C)C)NC(=O)[C@H](CCCCN)NC(=O)[C@H](CCCCN)NC(=O)COCCOCCOCCN)C(C)C)CCC/C=C/CCC[C@@](C)(C(=O)N[C@@H](C)C(=O)N[C@@H](C)C(=O)N[C@@H](CCCCN)C(=O)O)NC(=O)[C@H](CCCCN)NC1=O`, for which the result in experiment [1] and in experiment [2] was inactive.
Regarding `CC(C)C[C@H](NC(=O)[C@H](C)NC(=O)[C@]1(C)CCC/C=C/CCC[C@](C)(NC(=O)[C@H](C)NC(=O)[C@@H](NC(=O)[C@H](CC(C)C)NC(=O)[C@H](Cc2ccccc2)NC(=O)[C@H](CCCCN)NC(=O)[C@H](C)NC(=O)[C@H](CC(C)C)NC(=O)[C@H](CCCCN)NC(=O)[C@H](CCCCN)NC(=O)COCCOCCOCCN)C(C)C)C(=O)N[C@@H](C)C(=O)N[C@@H](CC(C)C)C(=O)N[C@@H](CCCCN)C(=O)N1)C(=O)N[C@@H](CCCCN)C(=O)O`, the outcome in experiment [1] and in experiment [2] was inactive.
`CC(C)C[C@H](NC(=O)[C@H](C)NC(=O)[C@H](CCCCN)NC(=O)COCCOCCOCCN)C(=O)N[C@@H](C)C(=O)N[C@@H](CCCCN)C(=O)N[C@@H](Cc1ccccc1)C(=O)N[C@@H](CC(C)C)C(=O)N[C@H](C(=O)N[C@@H](CO)C(=O)N[C@@]1(C)CCC/C=C/CCC[C@@](C)(C(=O)N[C@@H](C)C(=O)N[C@@H](CC(C)C)C(=O)N[C@@H](CCCCN)C(=O)O)NC(=O)[C@H](CCCCN)NC(=O)[C@H](CC(C)C)NC(=O)[C@H](C)NC1=O)C(C)C`: the result in experiment [1] and in experiment [2] was inactive.
For the compound `CC(C)C[C@H](NC(=O)[C@H](C)NC(=O)[C@]1(C)CCC/C=C/CCC[C@](C)(NC(=O)[C@H](CO)NC(=O)[C@@H](NC(=O)[C@H](CC(C)C)NC(=O)[C@H](Cc2ccccc2)NC(=O)[C@H](CCCCN)NC(=O)[C@H](C)NC(=O)[C@H](CC(C)C)NC(=O)[C@H](CCCCN)NC(=O)[C@H](C)NC(=O)COCCOCCOCCN)C(C)C)C(=O)N[C@@H](C)C(=O)N[C@@H](CC(C)C)C(=O)N[C@@H](CCCCN)C(=O)N1)C(=O)N[C@@H](CCCCN)C(=O)O`, the result in experiment [1] and in experiment [2] was inactive.

Values taken from ChEMBL document CHEMBL4184287, “Investigating PKA-RII specificity using analogs of the PKA:AKAP peptide inhibitor STAD-2” (Bioorg Med Chem, 2018).
